Published values gathered from unrelated publications.
Oprd1: Delta-type opioid receptor (Oprd1, Rattus norvegicus, UniProt P33533)
DPP9: Dipeptidyl peptidase 9 (DPP9, Homo sapiens, UniProt Q86TI2)
MAP4K1: Mitogen-activated protein kinase kinase kinase kinase 1 (MAP4K1, Homo sapiens, UniProt Q92918)

C#Cc1n[nH]c2c(-c3cn([C@@H](C)c4ccccc4)c(=O)[nH]c3=O)cc(F)cc12 — inhibition (Tyrosine-protein kinase ZAP-70 (ZAP70, Homo sapiens, UniProt P43403); enzyme activity, inhibitor; 0.1 µM): 2%
CN1CCN(c2ccc(Nc3nccc(-c4cccc([N+](=O)[O-])c4)n3)cc2C(F)(F)F)CC1 — remaining signal (Cyclin-dependent kinase 2 homolog (CRK2, Plasmodium falciparum, UniProt P61075); cell-free assay; 10 µM): 93%
OC[C@H]1CNCCN1C[C@@H]1CCCN1C[C@H](CC1CCCCC1)N1CCN(CCc2ccc(Cl)c(Cl)c2)[C@H](Cc2ccc(O)cc2)C1 — remaining binding (Oprd1; ligand displacement, radioligand; 0.5 µM, 2 h, pH 7.5, cell membranes): 88%
Nc1ncc(-c2nc(N3CCOCC3)nc(N3CCOCC3)n2)c(C(F)F)n1 — remaining binding (Cyclin-dependent kinase 8 (CDK8, Homo sapiens, UniProt P49336); binding, competition with immobilised ligand; 10 µM): 100%
N#Cc1ccc(NCCNCC(=O)N2N=CCC2C#N)nc1 (stereo not shown) — inhibition (DPP9; enzyme activity, inhibitor; 10 µM): 87%
CCN(CC)CCCC[C@H](NC(=O)[C@H](CC(C)C)NC(=O)[C@H](C)NC(=O)[C@H](Cc1ccccc1)NC(=O)c1ccc(C(C)(C)C)cc1)C(=O)N[C@@H](CO)C(=O)OC — remaining binding (5-hydroxytryptamine receptor 7 (HTR7, Homo sapiens, UniProt P34969); ligand displacement, radioligand; 10 µM): 92.2%
Cc1nn(C)cc1-c1nc2c(N3CCN(Cc4ccc(Cl)cc4)CC3)c(Cl)cnc2[nH]1 — remaining binding (MAP4K1; binding, competition with immobilised ligand; 1 µM): 74%
CC[C@@H](C)[C@@H]1CN([C@H](Cc2ccc3ccccc3c2)CN2CCC[C@H]2CN2CCNC[C@@H]2CO)CCN1CCc1ccc(Cl)c(Cl)c1 — remaining binding (Oprd1; ligand displacement, radioligand; 0.5 µM, 2 h, pH 7.5, cell membranes): 87.7%
CN(C)C(=O)COC(=O)Cc1ccc(OC(=O)c2ccc(NC(=N)N)cc2)cc1 — inhibition (Ubiquitin carboxyl-terminal hydrolase 14 (USP14, Homo sapiens, UniProt P54578); enzyme activity, inhibitor; 10 µM): 0%
Oc1ccc(C[C@@H]2CN([C@H](Cc3ccc4ccccc4c3)CN3CCC[C@H]3CN3CCNC[C@@H]3Cc3ccc4ccccc4c3)CCN2CCC23CC4CC(CC(C4)C2)C3)cc1 — remaining binding (Oprd1; ligand displacement, radioligand; 0.5 µM, 2 h, pH 7.5, cell membranes): 94.4%
C#Cc1n[nH]c2c(-c3cn(C(C)c4ccccn4)c(=O)[nH]c3=O)cc(F)cc12 (stereo not shown) — inhibition (Cyclin-dependent kinase 2, with cyclin E1 (CDK2, Homo sapiens, UniProt P24941); enzyme activity, inhibitor; 1 µM): -13.7%
CC[C@@H](C)[C@@H]1CN([C@@H](CC2CCCCC2)CN2CCC[C@H]2CN2CCNC[C@@H]2CO)CCN1CCC12CC3CC(CC(C3)C1)C2 — remaining binding (Oprd1; ligand displacement, radioligand; 0.5 µM, 2 h, pH 7.5, cell membranes): 90%
CC[C@H](NC(=O)OCc1ccccc1)C(=O)N[C@H](C(=O)N[C@@H](CC(C)C)C(=O)N(C)N(C#N)CCC(N)=O)C(C)(C)C — kon (Cathepsin B (CTSB, Homo sapiens, UniProt P07858); enzyme activity, inhibitor): 8400 M⁻¹ s⁻¹
N=C(N)c1ccc2cc(OC(=O)c3ccc(N=C(N)N)cc3)ccc2c1 — inhibition (DPP9; enzyme activity, inhibitor; 10 µM): 13%
C[C@@H](O)[C@@H]1CN([C@H](Cc2ccc3ccccc3c2)CN2CCC[C@H]2CN2CCNC[C@@H]2Cc2ccc3ccccc3c2)CCN1CCC12CC3CC(CC(C3)C1)C2 — remaining binding (Oprd1; ligand displacement, radioligand; 0.5 µM, 2 h, pH 7.5, cell membranes): 100%
COc1ncccc1-c1cnn2ccc(N3CCN(C(=O)OC(C)C)CC3)nc12 — remaining binding (MAP4K1; binding, competition with immobilised ligand; 1 µM): 80%
